# Laboratory results: ChEMBL document CHEMBL6177924, “Synthesis and antifungal evaluation of new azole derivatives containing 1,2,3-triazole” (RSC Med Chem, 2025)
# Activity calls are given as the source filed them. No cut-off for these calls is given here.
# Columns and labels:
# Candida albicans [1] = assay: Antifungal activity against drug resistant Candida albicans SC5314-FR assessed as inhibition of fungal growth incubated for 24 hrs by CLSI protocol based microdilution method; assay type: functional
# In short: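 Fluconazole-resistant strain derived from SC5314 by fluconazole exposure. Log-phase cells at 1×10^5 CFU/mL in SDB. Drug fivefold serial dilutions, 200–0.064 µg/mL final, DMSO <0.1%, triplicate wells, 200 µL. Incubated 30 °C for 24 h and read at OD630. Growth, blank and fluconazole controls included. Run three times.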
# Candida albicans [2] = assay: Antifungal activity against Candida albicans assessed as inhibition of mycelia formation at 0.27 to 1.06 microg/ml measured after 4 to 8 hrs by inverted microscopic analysis; assay type: functional, organism-based; conditions: dose 0.27-1.06 µg/ml, time 4-8 hrs
# In short: (§1)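 Hyphae were induced in SD+10% FBS or in Spider medium. Log-phase cells at 1×10^5 CFU/mL final, 1 mL per well in 24-well plates, 3 wells per group. Drug at 0.27, 0.53 or 1.06 µg/mL, fluconazole, or no-drug control. Incubated at 30 °C; hyphal formation observed and photographed by inverted microscope at 4 h and 8 h.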
# Candida albicans [3] = assay: Antifungal activity against Candida albicans assessed as increase in pseudomycelial fungal cells at 0.27 to 1.06 microg/ml measured after 4 to 8 hrs by inverted microscopic analysis; assay type: functional, organism-based; conditions: dose 0.27-1.06 µg/ml, time 4-8 hrs; in short: as §1
# Candida albicans [4] = assay: Antifungal activity against Candida albicans SC5314 assessed as inhibition of fungal growth measured up to 48 hrs by time-killing curve analysis; assay type: functional, organism-based
# In short: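 Log-phase cells at 1×10^5 CFU/mL in SDB, 10 mL per group. Drug at 0.27, 0.53 or 1.06 µg/mL, plus fluconazole and untreated controls. Shaken 150 r/min at 30 °C. Samples taken at 0, 4, 8, 12, 24, 36 and 48 h and read at A630, triplicate wells. Absorbance plotted against time.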
# Candida albicans [5] = assay: Induction of morphological changes in Candida albicans assessed as loose distribution of cytoplasm at 0.53 microg/ml incubated for 16 to 24 hrs by transmission electron microscopic analysis; assay type: functional, organism-based; conditions: dose 0.53 µg/ml, time 16-24 hrs
# In short: (§2)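 C. albicans at 5×10^5 CFU/mL in SDB shaken with drug (0.27, 0.53, 1.06 µg/mL), fluconazole or no drug at 30 °C, 150 r/min, for 16-24 h. Pellets washed with PBS and fixed in cold 3% paraformaldehyde/2.5% glutaraldehyde at 4 °C, then 1% OsO4. Dehydrated in acetone and embedded in Epon-812. 60-90 nm sections stained with uranyl acetate and lead citrate, imaged by TEM.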
# Candida albicans [6] = assay: Antibiofilm activity in Candida albicans SC5314 assessed as appearance of pseudomycelial form of fungal cells at 0.27 microg/ml measured after 24 hrs by inverted microscopic analysis; assay type: functional, organism-based; conditions: dose 0.27 µg/ml
# In short: (§3)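 Log-phase C. albicans in RPMI1640+10% FBS at 1×10^5 CFU/mL allowed to adhere in 24-well plates for 90 min at 30 °C; unattached medium removed. 1 mL medium with drug (0.27, 0.53, 1.06 µg/mL) or without drug added; 24 h at 30 °C. Biofilm stained with crystal violet 30 min, washed 3× with PBS, viewed by inverted microscope.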
# Candida albicans [7] = assay: Induction of morphological changes in Candida albicans assessed as unclear cell membrane outline at 0.53 to 1.06 microg/ml incubated for 16 to 24 hrs by transmission electron microscopic analysis; assay type: functional, organism-based; conditions: dose 0.53-1.06 µg/ml, time 16-24 hrs; in short: as §2
# Candida albicans [8] = assay: Antifungal activity against Candida albicans assessed as inhibition of mycelia formation at 0.53 microg/ml measured after 4 to 8 hrs by inverted microscopic analysis; assay type: functional, organism-based; conditions: dose 0.53 µg/ml, time 4-8 hrs; in short: as §1
# Candida albicans [9] = assay: Induction of morphological changes in Candida albicans assessed as cell enlargement at 0.53 to 1.06 microg/ml incubated for 16 to 24 hrs by transmission electron microscopic analysis; assay type: functional, organism-based; conditions: dose 0.53-1.06 µg/ml, time 16-24 hrs; in short: as §2
# Candida albicans [10] = assay: Induction of morphological changes in Candida albicans assessed as incomplete cell wall structure at 0.53 to 1.06 microg/ml incubated for 16 to 24 hrs by transmission electron microscopic analysis; assay type: functional, organism-based; conditions: dose 0.53-1.06 µg/ml, time 16-24 hrs; in short: as §2
# 16HBE14o- = assay: Cytotoxicity against human 16HBE14o- cells assessed as reduction in cell viability at <=4 microg/ml incubated for 48 hrs by CCK8 assay; assay type: toxicity, cell-based; conditions: dose < 4 µg/ml
# In short: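 16HBE cells in RPMI1640 with 10% FBS and 1% antibiotics, seeded in 96-well plates and attached for 24 h at 37 °C. Drug serially diluted 5-fold from 100 µg/mL in complete medium, with growth and blank controls. Exposure 48 h, then viability read with CCK8 reagent.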
# Candida albicans [11] = assay: Induction of morphological changes in Candida albicans assessed as blurred spacing between cell wall and cell membrane at 0.53 microg/ml incubated for 16 to 24 hrs by transmission electron microscopic analysis; assay type: functional, organism-based; conditions: dose 0.53 µg/ml, time 16-24 hrs; in short: as §2
# Candida albicans [12] = assay: Antibiofilm activity in Candida albicans SC5314 assessed as appearance of short mycelia at 0.27 microg/ml measured after 24 hrs by inverted microscopic analysis; assay type: functional, organism-based; conditions: dose 0.27 µg/ml; in short: as §3
# Candida albicans [13] = assay: Induction of morphological changes in Candida albicans assessed as blurred boundary between cell wall and cell membrane at 0.53 to 1.06 microg/ml incubated for 16 to 24 hrs by transmission electron microscopic analysis; assay type: functional, organism-based; conditions: dose 0.53-1.06 µg/ml, time 16-24 hrs; in short: as §2
# Cell membrane [14] = assay: Induction of cell membrane permeability in Candida albicans assessed as increase in red fluorescence incubated for 16 to 24 hrs by PI staining based fluorescence microscopic analysis; assay type: subcellular; conditions: time 16-24 hrs
# In short: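 C. albicans at 1×10^5 CFU/mL in SDB grown with drug (0.27, 0.53, 1.06 µg/mL), fluconazole or no drug at 30 °C, 150 r/min, for 16-24 h. Cells washed and resuspended in PBS at 2×10^6 CFU/mL. Stained with propidium iodide (final 5 µg/mL) 30 min at room temperature in the dark, then washed. Imaged by fluorescence microscopy and fluorescence intensity measured.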
# Candida albicans [15] = assay: Induction of morphological changes in Candida albicans assessed as effect on cytoplasmic structure at 0.53 to 1.06 microg/ml incubated for 16 to 24 hrs by transmission electron microscopic analysis; assay type: functional, organism-based; conditions: dose 0.53-1.06 µg/ml, time 16-24 hrs; in short: as §2
# Candida albicans [16] = assay: Antifungal activity against Candida albicans assessed as increase in yeast fungal cells at 0.27 to 1.06 microg/ml measured after 4 to 8 hrs by inverted microscopic analysis; assay type: functional, organism-based; conditions: dose 0.27-1.06 µg/ml, time 4-8 hrs; in short: as §1
# Candida albicans [17] = assay: Induction of morphological changes in Candida albicans assessed as normal cell wall appearance at 0.53 microg/ml incubated for 16 to 24 hrs by transmission electron microscopic analysis; assay type: functional, organism-based; conditions: dose 0.53 µg/ml, time 16-24 hrs; in short: as §2
# Candida albicans [18] = assay: Antibiofilm activity in Candida albicans SC5314 assessed as decrease in number of mycelia at 0.27 microg/ml measured after 24 hrs by inverted microscopic analysis; assay type: functional, organism-based; conditions: dose 0.27 µg/ml; in short: as §3
# Candida albicans [19] = assay: Antifungal activity against drug sensitive Candida albicans SC5314 assessed as inhibition of fungal growth incubated for 24 hrs by CLSI protocol based microdilution method; assay type: functional
# In short: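 Broth microdilution of log-phase C. albicans at 1×10^5 CFU/mL in Sabouraud liquid medium (SDB). Compounds serially diluted 5-fold to final 200-0.064 µg/mL, DMSO below 0.1%. Triplicate wells, 200 µL final volume, with growth, blank and fluconazole controls. Incubated 24 h at 30 °C, OD read at 630 nm; experiment repeated three times.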
# Cell membrane [20] = assay: Induction of cell membrane permeability in Candida albicans assessed as increase in fluorescence intensity by multifunctional enzymatic assay; assay type: subcellular
structure (smiles),measurement,setting,value
O=C(Cn1cc(COC(Cn2ccnc2)c2ccc(Cl)cc2Cl)nn1)c1ccc2ccccc2c1 (stereo unspecified),MIC50,Candida albicans [1],10.9 µg/mL
same,Activity,Candida albicans [2],Active
same,Activity,Candida albicans [3],Active
same,Activity,Candida albicans [4],Active
same,Activity,Candida albicans [5],Active
same,Activity,Candida albicans [6],Active
same,Activity,Candida albicans [7],Active
same,Activity,Candida albicans [8],Active; Better Than That Of Fluconazole Group
same,Activity,Candida albicans [9],Active
same,Activity,Candida albicans [10],Active
same,Activity,16HBE14o-,Non-toxic
same,Activity,Candida albicans [11],Active
same,Activity,Candida albicans [12],Active
same,Activity,Candida albicans [13],Active
same,Activity,Cell membrane [14],Dose-dependent-effect
same,Activity,Candida albicans [15],Active
same,Activity,Candida albicans [16],Active
same,Activity,Candida albicans [17],Active
same,Activity,Candida albicans [18],Active
same,MIC50,Candida albicans [19],0.53 µg/mL
same,Activity,Cell membrane [20],Dose-dependent-effect; Better Than That Of Fluconazole Group
